ChEMBL document CHEMBL4715738, “In Vitro Antibacterial Activity of Curcumin-Polymyxin B Combinations against Multidrug-Resistant Bacteria Associated with Traumatic Wound Infections” (J Nat Prod, 2016)
Activity calls are given as the source filed them.

Columns and labels:
Staphylococcus aureus [1] = test: Antibacterial activity against methicillin-resistant Staphylococcus aureus NCTC 12493 assessed as reduction in bacterial growth incubated for 24 hrs in presence of curcumin; type: functional
Streptococcus pyogenes [2] = test: Antibacterial activity against Streptococcus pyogenes SPY3 assessed as reduction in bacterial growth incubated for 24 hrs in presence of curcumin; type: functional
Escherichia coli [3] = test: Antibacterial activity against Escherichia coli EC2 harboring CTX-M-15 assessed as reduction in bacterial growth incubated for 24 hrs in presence of curcumin; type: functional
Escherichia coli [4] = test: Antibacterial activity against Escherichia coli EC204 harboring NDM-1 assessed as reduction in bacterial growth incubated for 24 hrs in presence of curcumin; type: functional
Escherichia coli [5] = test: Antibacterial activity against Escherichia coli NCTC 12241 assessed as reduction in bacterial growth incubated for 24 hrs in presence of curcumin; type: functional
Acinetobacter baumannii [6] = test: Antibacterial activity against Acinetobacter baumannii AB12 harboring OXA-23 assessed as reduction in bacterial growth incubated for 24 hrs in presence of curcumin; type: functional
Acinetobacter baumannii [7] = test: Antibacterial activity against Acinetobacter baumannii NCTC 19606 assessed as reduction in bacterial growth incubated for 24 hrs in presence of curcumin; type: functional
Pseudomonas aeruginosa [8] = test: Antibacterial activity against Pseudomonas aeruginosa PAO1 assessed as reduction in bacterial growth incubated for 24 hrs in presence of curcumin; type: functional
Pseudomonas aeruginosa [9] = test: Antibacterial activity against Pseudomonas aeruginosa PA14 assessed as reduction in bacterial growth incubated for 24 hrs in presence of curcumin; type: functional
Pseudomonas aeruginosa [10] = test: Antibacterial activity against Pseudomonas aeruginosa PA30 harboring VIM-2 assessed as reduction in bacterial growth incubated for 24 hrs in presence of curcumin; type: functional
[11] = test system: Stenotrophomonas maltophilia; test: Antibacterial activity against Stenotrophomonas maltophilia SMB07 assessed as reduction in bacterial growth incubated for 24 hrs in presence of curcumin; type: functional
Staphylococcus aureus [12] = test: Synergistic antibacterial activity against Staphylococcus aureus ATCC 25923 assessed as fractional inhibitory concentration index measured after 24 hrs in presence of curcumin by checkerboard assay; type: functional
How it was run: (§1)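 FICI was derived from checkerboard MICs. Synergy was defined as FICI ≤ 0.5 and additive as FICI > 0.5−4.0. Where an MIC was not reached, the dilution above the maximum dose was used in the FICI calculation. Experiments were run in triplicate and reported as means.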

Streptococcus pyogenes [13] = test: Synergistic antibacterial activity against Streptococcus pyogenes SPY1 assessed as fractional inhibitory concentration index measured after 24 hrs in presence of curcumin by checkerboard assay; type: functional
How it was run: (§2)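 FICI calculated from combination MICs; ≤0.5 taken as synergy and >0.5–4.0 as additive. Where an MIC was not reached, the dilution above the highest concentration tested was used in the calculation. Run in triplicate and reported as means.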

Escherichia coli [14] = test: Synergistic antibacterial activity against Escherichia coli EC204 harboring NDM-1 assessed as fractional inhibitory concentration index measured after 24 hrs in presence of curcumin by checkerboard assay; type: functional; how it was run: as §1
Escherichia coli [15] = test: Additive antibacterial activity against Escherichia coli NCTC 12241 assessed as fractional inhibitory concentration index measured after 24 hrs in presence of curcumin by checkerboard assay; type: functional
Acinetobacter baumannii [16] = test: Synergistic antibacterial activity against Acinetobacter baumannii AB14 harboring OXA-23 clone 1 assessed as fractional inhibitory concentration index measured after 24 hrs in presence of curcumin by checkerboard assay; type: functional; how it was run: as §1
Acinetobacter baumannii [17] = test: Synergistic antibacterial activity against Acinetobacter baumannii AB16 harboring OXA-23 clone 2 assessed as fractional inhibitory concentration index measured after 24 hrs in presence of curcumin by checkerboard assay; type: functional; how it was run: as §1
Pseudomonas aeruginosa [18] = test: Synergistic antibacterial activity against Pseudomonas aeruginosa PA30 harboring VIM-2 assessed as fractional inhibitory concentration index measured after 24 hrs in presence of curcumin by checkerboard assay; type: functional; how it was run: as §1
Pseudomonas aeruginosa [19] = test: Synergistic antibacterial activity against Pseudomonas aeruginosa ATCC 27853 assessed as fractional inhibitory concentration index measured after 24 hrs in presence of curcumin by checkerboard assay; type: functional; how it was run: as §2
[20] = test system: Stenotrophomonas maltophilia; test: Synergistic antibacterial activity against Stenotrophomonas maltophilia SMS01 assessed as fractional inhibitory concentration index measured after 24 hrs in presence of curcumin by checkerboard assay; type: functional; how it was run: as §2
[21] = test system: Stenotrophomonas maltophilia; test: Synergistic antibacterial activity against Stenotrophomonas maltophilia SMB07 assessed as fractional inhibitory concentration index measured after 24 hrs in presence of curcumin by checkerboard assay; type: functional; how it was run: as §2
Enterococcus faecium = test: Antibacterial activity against vancomycin-resistant Enterococcus faecium OEF42 assessed as reduction in bacterial growth incubated for 24 hrs in presence of polymyxin B; type: functional
Enterococcus faecalis = test: Antibacterial activity against […] Enterococcus faecalis ATCC 29212 assessed as reduction in bacterial growth incubated for 24 hrs in presence of polymyxin B; type: functional
Staphylococcus aureus [22] = test: Antibacterial activity against Staphylococcus aureus ATCC 25923 assessed as reduction in bacterial growth incubated for 24 hrs in presence of polymyxin B; type: functional
Staphylococcus aureus [23] = test: Antibacterial activity against methicillin-resistant Staphylococcus aureus NCTC 12493 assessed as reduction in bacterial growth incubated for 24 hrs in presence of polymyxin B; type: functional
Streptococcus pyogenes [24] = test: Antibacterial activity against Streptococcus pyogenes SPY3 assessed as reduction in bacterial growth incubated for 24 hrs in presence of polymyxin B; type: functional
Escherichia coli [25] = test: Antibacterial activity against Escherichia coli NCTC 12241 assessed as reduction in bacterial growth incubated for 24 hrs in presence of polymyxin B; type: functional
Acinetobacter baumannii [26] = test: Antibacterial activity against Acinetobacter baumannii AB14 harboring OXA-23 clone 1 assessed as reduction in bacterial growth incubated for 24 hrs in presence of polymyxin B; type: functional
Pseudomonas aeruginosa [27] = test: Antibacterial activity against Pseudomonas aeruginosa PA30 harboring VIM-2 assessed as reduction in bacterial growth incubated for 24 hrs in presence of polymyxin B; type: functional
[28] = test system: Stenotrophomonas maltophilia; test: Antibacterial activity against Stenotrophomonas maltophilia SMS01 assessed as reduction in bacterial growth incubated for 24 hrs in presence of polymyxin B; type: functional
Pseudomonas aeruginosa [29] = test: Bactericidal activity against Pseudomonas aeruginosa ATCC 27853 assessed as log reduction in colony forming units at 0.5 fold MIC measured after 24 hrs in presence of polymyxin B at MIC by time kill assay; type: functional
How it was run: (§3)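 Time-kill in Mueller-Hinton 2 broth. Inoculum was a 1/1000 dilution of a 16 h overnight culture, about 10^6 CFU/mL, 10 mL per tube. Arms were each agent alone at ×1 MIC, or the combination at ×1 MIC plus ×0.5 MIC partner. Incubated at 37 °C with continuous agitation for 24 h. Samples taken at 0, 2, 4, 6 and 24 h, serially diluted and plated on IsoSensitest agar for CFU counts.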

Acinetobacter baumannii [30] = test: Antibacterial activity against Acinetobacter baumannii ATCC 19606 assessed as reduction in bacterial colony formation at 0.5 fold MIC measured after 24 hrs by time kill assay; type: functional, organism-based; conditions: ATCC 19606 = CIP 70.34 = JCM 6841; how it was run: as §3
Staphylococcus aureus [31] = test: Potentiation of polymyxin B-induced antibacterial activity against Staphylococcus aureus ATCC 25923 assessed as fold reduction in polymyxin B MIC measured after 24 hrs in presence of polymyxin B by checkerboard assay; type: functional
Acinetobacter baumannii [32] = test: Potentiation of polymyxin B-induced antibacterial activity against Acinetobacter baumannii NCTC 19606 assessed as fold reduction in polymyxin B MIC measured after 24 hrs in presence of polymyxin B by checkerboard assay; type: functional
Pseudomonas aeruginosa [33] = test: Potentiation of polymyxin B-induced antibacterial activity against Pseudomonas aeruginosa PA14 assessed as fold reduction in polymyxin B MIC measured after 24 hrs in presence of polymyxin B by checkerboard assay; type: functional

## CC[C@H](C)CCCCC(=O)N[C@@H](CCN)C(=O)N[C@H](C(=O)N[C@@H](CCN)C(=O)N[C@H]1CCNC(=O)[C@H]([C@@H](C)O)NC(=O)[C@H](CCN)NC(=O)[C@H](CCN)NC(=O)[C@H](CC(C)C)NC(=O)[C@@H](Cc2ccccc2)NC(=O)[C@H](CCN)NC1=O)[C@@H](C)O.O=S(=O)(O)O
Staphylococcus aureus [1]
  MIC: 0.79 µM
Streptococcus pyogenes [2]
  MIC: 0.79 µM
Escherichia coli [3]
  MIC: 0.024 µM
Escherichia coli [4]
  MIC: 0.024 µM
Escherichia coli [5]
  MIC: 0.024 µM
Acinetobacter baumannii [6]
  MIC: 0.024 µM
Acinetobacter baumannii [7]
  MIC: 0.012 µM
Pseudomonas aeruginosa [8]
  MIC: 0.012 µM
Pseudomonas aeruginosa [9]
  MIC: 0.012 µM
Pseudomonas aeruginosa [10]
  MIC: 0.19 µM
[11]
  MIC: 0.0313 µM
Staphylococcus aureus [12]
  fractional inhibitory concentration index (FICI): 0.156
Streptococcus pyogenes [13]
  fractional inhibitory concentration index (FICI): 0.094
Escherichia coli [14]
  fractional inhibitory concentration index (FICI): 0.313
Escherichia coli [15]
  fractional inhibitory concentration index (FICI): 0.52
Acinetobacter baumannii [16]
  fractional inhibitory concentration index (FICI): 0.375
Acinetobacter baumannii [17]
  fractional inhibitory concentration index (FICI): 0.068
Pseudomonas aeruginosa [18]
  fractional inhibitory concentration index (FICI): 0.563
Pseudomonas aeruginosa [19]
  fractional inhibitory concentration index (FICI): 0.079
[20]
  fractional inhibitory concentration index (FICI): 0.012
[21]
  fractional inhibitory concentration index (FICI): 0.023

## COc1cc(/C=C/C(=O)CC(=O)/C=C/c2ccc(O)c(OC)c2)ccc1O [CURCUMIN]
Enterococcus faecium
  MIC: 22 µM
Enterococcus faecalis
  MIC: 87 µM
Staphylococcus aureus [22]
  MIC: 87 µM
Staphylococcus aureus [23]
  MIC: 43 µM
Streptococcus pyogenes [24]
  MIC: 43 µM
Escherichia coli [25]
  MIC: 43 µM
Acinetobacter baumannii [26]
  MIC: 174 µM
Pseudomonas aeruginosa [27]
  MIC: 174 µM
[28]
  MIC: 22 µM
Pseudomonas aeruginosa [29]
  Activity: >3 log10CFU/ml
Acinetobacter baumannii [30]
  Activity: inactive
Staphylococcus aureus [31]
  fold change (FC): 3
Acinetobacter baumannii [32]
  fold change (FC): 3
Pseudomonas aeruginosa [33]
  fold change (FC): 3
